Reference: ChEMBL document CHEMBL1151817, “Steroids from an Australian sponge Psammoclema sp” (J Nat Prod, 2009)
Activity calls are given as the source filed them. The calls are words filed in the database; no cut-off is given here.

Key:
[1] = (§1) Inhibition of dynamin 1 GTPase activity in sheep brain peripheral membrane by microplate spectrophotometry; assay type: cell membranes, Ovis aries
How it was run: (§2)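 Sheep brain dynamin I, affinity-purified on GST-Amph2-SH3, used at 20 nM. Sample preincubated 12 min at 37 °C with 0.3 mM GTP in Tris pH 7.5 buffer containing Mg2+, Tween 80 and protease inhibitors. Enzyme then added; 30 min at 37 °C with shaking; phosphatidylserine liposome stimulation. Stopped with EDTA; malachite green phosphate readout at 650 nm against phosphate standard curve.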

[2] = system: A2780; experiment: Cytotoxicity against human A2780 cells after 72 hrs by MTT assay; assay type: functional; settings: A2780, 72 h
How it was run: (§3)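 ATCC lines grown in DMEM with 10% FBS, glutamine, antibiotics, 37 °C, 5% CO2; 2000–3000 cells/well plated, compound added 24 h later during log growth. Eight concentrations, 0.25–50 μM (from 20 mM DMSO stock), 72 h exposure; MTT absorbance at 540 nm. GI50 = concentration giving 50% growth inhibition versus untreated cells; duplicate wells, two separate experiments.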

[3] = system: DU-145; experiment: Cytotoxicity against human DU145 cells after 72 hrs by MTT assay; assay type: functional; settings: DU-145, 72 h; how it was run: as §3
[4] = system: MCF7; experiment: Cytotoxicity against human MCF7 cells after 72 hrs by MTT assay; assay type: functional; settings: MCF7, 72 h; how it was run: as §3
[5] = system: HT-29; experiment: Cytotoxicity against human HT-29 cells after 72 hrs by MTT assay; assay type: functional; settings: HT-29, 72 h; how it was run: as §3
[6] = organism: Ovis aries; experiment: as §1; assay type: cell membranes; how it was run: as §2

| IC50 [1] [µM] | Activity [6] | Structure (SMILES) | GI50 [2] [µM] | GI50 [3] [µM] | GI50 [4] [µM] | GI50 [5] [µM] |
| --- | --- | --- | --- | --- | --- | --- |
| > 300 |  | C=C(C)C(CC)CCC(C)C1C(O)CC2C3CCC4CC(O)CCC4(C)C3CC(O)C21C (stereo not given) | 11 | 13 | 10 | 7.1 |
|  | inactive | CC(C)C(C)/C=C/C(C)C1C(O)CC2C3CCC4CC(O)CCC4(C)C3CC(O)C21C (stereo not given) | 10 | 27 | 17 | 7 |
|  | inactive | C=C(CCC(C)C1C(O)CC2C3CCC4CC(O)CCC4(C)C3CC(O)C21C)C(C)C (stereo not given) | 19 | 27 | 18 | 18 |
|  | inactive | CC(C)CCCC(C)C1C(O)CC2C3CCC4CC(O)CCC4(C)C3CC(O)C21C (stereo not given) | 5.4 | 6.7 | 5.5 | 5 |
